Measurements taken from ChEMBL document CHEMBL4765412, “(±)-trans-2-phenyl-2,3-dihydrobenzofurans as leishmanicidal agents: Synthesis, in vitro evaluation and SAR analysis” (Eur J Med Chem, 2020).

Columns and labels:
[1] = Selectivity index, ratio of IC50 for cytotoxicity against rat L6 cells to IC50 for antileishmanial activity against Leishmania donovani MHOM/ET/67/L82 amastigotes; format: toxicity, cell-based; settings: read-out: Ratio IC50
[2] = system: L6; assay: Cytotoxicity against rat L6 cells assessed as reduction in cell viability incubated for 70 hrs by resazurin staining based inverted microscopic analysis; settings: L6, 70 h
How it was run: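 Rat L-6 skeletal myoblast line; racemates tested unless stated.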

[3] = system: Leishmania donovani; assay: Antileishmanial activity against Leishmania donovani MHOM/ET/67/L82 amastigotes assessed as growth inhibition incubated for 70 hrs by resazurin based inverted microscopic analysis; format: functional, organism-based; settings: Leishmania donovani, MHOM/ET/67/L82, 70 h
How it was run: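 Axenic L. donovani amastigotes (MHOM/ET/67/L82); racemates tested unless stated; miltefosine as positive control. Some values come from a separate run and were rescaled by that run's relative miltefosine IC50.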

[4] = Metabolic stability in mouse liver microsomes assessed as metabolite formation by glucuronidation at 100 umol/L incubated for 90 mins in presence of UDPGA by LC-MS analysis; settings: 1.5 h, 100 µM
[5] = Metabolic stability in mouse liver microsomes assessed as metabolite formation by ester hydrolysis at 100 umol/L incubated for 90 mins in absence of UDPGA by LC-MS analysis; settings: 1.5 h, 100 µM

SMILES | selectivity ratio [1] | IC50 [2] | IC50 [3] | Drug metabolism [4] | Drug metabolism [5]
C[C@H]1c2cc(/C=C/C(=O)O)ccc2O[C@@H]1c1ccc(O)cc1 (racemic) | 13.1 | 73.9 µM | 5.64 µM |  | 
COc1ccc([C@H]2Oc3ccc(/C=C/C(=O)OC(C)(C)C)cc3[C@@H]2CO)cc1OC (racemic) | 2.1 | 22.9 µM | 10.7 µM |  | 
C[C@H]1c2cc(Br)ccc2O[C@@H]1c1ccc(O)cc1 (racemic) | 1.7 | 56.6 µM | 32.5 µM |  | 
CC(=O)Oc1ccc([C@H]2Oc3ccc(/C=C/C(=O)OC(C)(C)C)cc3[C@@H]2C(=O)OC(C)(C)C)cc1 (racemic) | 5.7 | 11.8 µM | 2.06 µM |  | 
CC(C)(C)OC(=O)/C=C/c1ccc2c(c1)[C@H](CO)[C@@H](c1ccc(O)cc1)O2 (racemic) | 2 | 33.8 µM | 17.1 µM |  | 
OC[C@H]1c2cc(-c3ccc(O)cc3)ccc2O[C@@H]1c1ccc(O)cc1 (racemic) | 2.7 | 44.5 µM | 16.5 µM |  | 
COc1cc([C@H]2Oc3ccccc3[C@@H]2C)cc(I)c1O (racemic) | 3.5 | 46.9 µM | 13.4 µM |  | 
OC[C@H]1c2cc(Br)ccc2O[C@@H]1c1ccc(O)c(O)c1 (racemic) | 0.2 | 3.93 µM | 17.8 µM |  | 
CC(C)OC(=O)/C=C/c1cc(O)c2c(c1)[C@H](C(=O)OC(C)C)[C@@H](c1ccc(O)c(O)c1)O2 (racemic) | 18.9 | 10.2 µM | 0.54 µM | Metabolite_Detected | Metabolite_Detected
OC[C@H]1c2cc(-c3cccnc3F)ccc2O[C@@H]1c1ccc(O)cc1 (racemic) | 2.8 | 52.4 µM | 18.8 µM |  | 
COc1ccc([C@H]2Oc3ccc(/C=C/C(=O)OC(C)(C)C)cc3[C@@H]2C)cc1 (racemic) | 10 | 40.1 µM | 4.01 µM |  | 
Cc1ccc(-c2ccc3c(c2)[C@H](CO)[C@@H](c2ccc(O)cc2)O3)s1 (racemic) | 1 | 15.8 µM | 16.1 µM |  | 
COc1ccc([C@H]2Oc3ccc(/C=C/C(=O)OC(C)(C)C)cc3[C@@H]2CF)cc1OC (racemic) | 2.6 | 34 µM | 13 µM |  | 
O=S(=O)(OC[C@H]1c2ccccc2O[C@@H]1c1ccc(OS(=O)(=O)c2ccccn2)cc1)c1ccccn1 (racemic) | 29.9 | 189 µM | 6.31 µM |  | 
O=Cc1ccc(-c2ccc3c(c2)[C@H](CO)[C@@H](c2ccc(O)cc2)O3)cc1 (racemic) | 1.5 | 55.9 µM | 37.7 µM |  | 
CC(C)(C)OC(=O)/C=C/c1ccc2c(c1)[C@H](C(=O)OC(C)(C)C)[C@@H](c1ccc(OC(C)(C)C)cc1)O2 (racemic) | 15.5 | 202 µM | 13.1 µM |  | 
C/C=C/c1cc(OC)c2c(c1)[C@H](C)[C@@H](c1ccc(O)c(OC)c1)O2 (racemic) [LICARIN A] | 1 | 6.21 µM | 6.45 µM |  | 
